# Read-outs that look alike come from different tables or passages of the source.
# Assays:
# [1] = tested on: Caco-2 cells; type: in vitro ADME, human; settings: for Clcdf,ap, efflux clearance of CDF across the apical membrane, parameter estimate (% RSE) / Clcdf,bl, efflux clearance of CDF across the basolateral membrane, parameter estimate (% RSE) / Clhydrolysis, intracellular hydrolysis of CDFDA, parameter estimate (% RSE): control; for β-adjustment factor for enhancement of CDFDA hydrolysis clearance (Clhydrolysis), estimate (% RSE): Equation 2; for model predicted effect on CDF clearance across the apical membrane: co-exposure with agent; for β-adjustment factor for enhancement of basolateral membrane clearance (Clcdf,bl), estimate (% RSE): Equation 2, agent 10, 30, 100 μM
# [2] = tested on: Caco-2 cells; assay: CDF transport across Caco-2 monolayers following CDF dosing; type: in vitro ADME, human
# Summary of the method: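 Caco-2 cells (passages 32–58) were grown 18–24 days on collagen-coated 0.4 μm PTFE Transwells. They were pre-incubated 30 min in pH 7.4 transport buffer with 0.1% DMSO/0.1% ethanol, then given 5 μM CDF apically or basolaterally at 37°C with 150 rpm shaking. CDF was quantified against 7.8–1000 nM standards. Clearance = transport rate/mean initial–final donor concentration. A two-compartment passive paracellular population model was fitted by QRPEM, 13 filters per direction.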
# [3] = tested on: canalicular membrane of rat hepatocytes; settings: cited from earlier work
# [4] = cited from earlier work
# [5] = tested on: Caco-2 cells; type: in vitro ADME, human; settings: for fraction of CDF in the basolateral compartment / fraction of CDF in the cell compartment at 120-minutes: average; for fraction of CDF present in the apical compartment / total CDF production, % of the CDFDA dose: mean ± standard deviation
# [6] = tested on: CDFDA hydrolysis in Caco-2 cell homogenates; settings: cited from earlier work; for effect on CDFDA hydrolysis in Caco-2 cell homogenates: 100 μM
# [7] = tested on: Caco-2 cells; settings: % of dose, cited from earlier work
# [8] = CDFDA hydrolysis in transport buffer; type: physicochemical; settings: 37°C
# [9] = tested on: Caco-2 cells; settings: contemporaneous studies; cited from earlier work
# [10] = apical dosing 5 μM CDFDA, 500 simulations
# [11] = basolateral dosing 5 μM CDFDA, 500 simulations
# [12] = control experiments, CDFDA dosing
# [13] = apical 5 μM CDFDA with 100 μM agent
# [14] = apical 5 μM CDFDA with 100 μM agent, 9 filters
# [15] = basolateral 5 μM CDFDA with 100 μM agent
# [16] = basolateral 5 μM CDFDA with 100 μM agent, 9 filters
# [17] = apical 5 μM CDFDA alone (Control)
# [18] = basolateral 5 μM CDFDA alone (Control)
compound,measurement,setting,value
"5 (and 6)-Carboxy-2′,7′-Dichloroflourescein [CDF]",ratio of basolateral to apical dosing transcellular CDF clearance,[1]; Equations 3a–b with 3-compartment model estimates,2.9
same,"simulated intracellular CDF concentration, average",[1]; apical CDFDA dosing,10 µM
same,"Clcdf,ap, bootstrap analysis median (90% confidence interval)",[1]; [10],2.2 × 10^−5 (1.7 – 2.6 × 10^−5) mL/min
same,"Clcdf,bl, bootstrap analysis median (90% confidence interval)",[1]; [10],1.3 × 10^−5 (1.2 – 1.4 × 10^−5) mL/min
same,"Clcdf,ap, efflux clearance of CDF across the apical membrane, parameter estimate (% RSE)",[1]; apical dosing 5 μM CDFDA,8.4 × 10^−5 (<0.1) mL/min
same,"Clcdf,bl, efflux clearance of CDF across the basolateral membrane, parameter estimate (% RSE)",[1]; apical dosing 5 μM CDFDA,5.6 × 10^−5 (0.1) mL/min
same,"simulated intracellular CDF concentration, average",[1]; basolateral CDFDA dosing,24 µM
same,"Clcdf,ap, bootstrap analysis median (90% confidence interval)",[1]; [11],8.3 × 10^−5 (7.1 – 10.8 × 10^−5) mL/min
same,"Clcdf,bl, bootstrap analysis median (90% confidence interval)",[1]; [11],5.1 × 10^−5 (3.8 – 6.7 × 10^−5) mL/min
same,"Clcdf,ap, efflux clearance of CDF across the apical membrane, parameter estimate (% RSE)",[1]; basolateral dosing 5 μM CDFDA,8.5 × 10^−5 (0.2) mL/min
same,"Clcdf,bl, efflux clearance of CDF across the basolateral membrane, parameter estimate (% RSE)",[1]; basolateral dosing 5 μM CDFDA,5.2 × 10^−5 (0.2) mL/min
same,fold larger apical versus basolateral membrane CDF clearance,[1]; following both apical and basolateral dosing,approximately 1.5 fold
same,"CDF clearance across Caco-2 cells, model based analysis, AB/BA combined, population estimate (RSE,%)","[2]; 5 μM CDF, simultaneous modeling of AB and BA directions",1.6 × 10^−5 (11.7) mL/min
same,"CDF clearance across Caco-2 cells, model independent analysis, AB, mean (CV,%)","[2]; apical exposure to 5 μM CDF, 5 occasions, 13 filters",1.6 × 10^−5 (30.3) mL/min
same,"CDF clearance across Caco-2 cells, model based analysis, AB, population estimate (RSE,%)","[2]; apical exposure to 5 μM CDF, two-compartment model",1.3 × 10^−5 (19.0) mL/min
same,"CDF clearance across Caco-2 cells, model independent analysis, BA, mean (CV,%)","[2]; basolateral exposure to 5 μM CDF, 5 occasions, 13 filters",2.1 × 10^−5 (3.3) mL/min
same,"CDF clearance across Caco-2 cells, model based analysis, BA, population estimate (RSE,%)","[2]; basolateral exposure to 5 μM CDF, two-compartment model",2.0 × 10^−5 (10.9) mL/min
same,Km,"[3]; read-out: Km, high affinity state, Sprague-Dawley rats",3 µM
same,Km,"[3]; read-out: Km, high affinity state, Wistar rats",9 µM
same,Km,"[3]; read-out: Km, low affinity state, Sprague-Dawley rats",192 µM
same,Km,"[3]; read-out: Km, low affinity state, Wistar rats",69 µM
same,protein binding,[4],15 – 20%
same,fraction of CDF in the basolateral compartment,[5]; apical CDFDA dosing,1.1%
same,fraction of CDF in the cell compartment at 120-minutes,[5]; apical CDFDA dosing,1.5%
same,fraction of CDF present in the apical compartment,"[5]; apical CDFDA dosing, n = 16 occasions",4.0 ± 2.33%
same,fraction of CDF in the basolateral compartment,[5]; basolateral CDFDA dosing,1.0%
same,fraction of CDF in the cell compartment at 120-minutes,[5]; basolateral CDFDA dosing,1.3%
same,fraction of CDF present in the apical compartment,[5]; basolateral CDFDA dosing,1.9 ± 1.24%
same,"mean ratio of CDF cell content, basolateral versus apical dosing",[5]; [12],2.9
same,"mean ratio of CDF flux, basolateral versus apical dosing",[5]; [12],2.9
O=c1c(-c2ccc(O)cc2)coc2cc(O)cc(O)c12 [Genistein],model predicted effect on CDF efflux,"[1]; CDFDA dosing, genistein exposure",no predicted effects
same,"β-adjustment factor for enhancement of CDFDA hydrolysis clearance (Clhydrolysis), estimate (% RSE)",[1]; apical CDFDA dosing,6.9 × 10^−3 (<0.1)
same,"β-adjustment factor for enhancement of CDFDA hydrolysis clearance (Clhydrolysis), estimate (% RSE)",[1]; basolateral CDFDA dosing,2.8 × 10^−2 (0.6)
same,"AB Donor (apical) CDF at 120 minutes, mean",[5]; [13],301 pmoles/well
same,"AB Intracellular CDF at 120 minutes, mean",[5]; [13],85 pmoles/well
same,"AB directional CDF flux, mean",[5]; [14],1.25 pmol/min
same,"BA Donor (basolateral) CDF at 120 minutes, mean",[5]; [15],427 pmoles/well
same,"BA Intracellular CDF at 120 minutes, mean",[5]; [15],134 pmoles/well
same,"BA directional CDF flux, mean",[5]; [16],2.68 pmol/min
same,effect on CDFDA hydrolysis observed in vitro,[6],stimulation of CDFDA hydrolysis
CN(C)C(=O)CCSC(SCCC(=O)O)c1cccc(/C=C/c2ccc3ccc(Cl)cc3n2)c1 (stereo not shown) [MK-571],fold increase of basolateral membrane CDF clearance,"[1]; 100 μM MK-571, the highest concentration evaluated",up to 2 fold
same,model predicted effect on CDF clearance across the apical membrane,[1]; CDFDA dosing,not altered
same,"β-adjustment factor for enhancement of basolateral membrane clearance (Clcdf,bl), estimate (% RSE)",[1]; apical CDFDA dosing,1.7 × 10^−2 (<0.1)
same,"β-adjustment factor for enhancement of basolateral membrane clearance (Clcdf,bl), estimate (% RSE)",[1]; basolateral CDFDA dosing,2.4 × 10^−2 (0.4)
same,basolateral to apical dosing CDF flux ratio in the presence of MK-571,"[5]; CDFDA dosing, control approximately 3",~0.8
same,"AB Donor (apical) CDF at 120 minutes, mean",[5]; [13],115 pmoles/well
same,"AB Intracellular CDF at 120 minutes, mean",[5]; [13],15 pmoles/well
same,"AB directional CDF flux, mean",[5]; [14],0.51 pmol/min
same,"BA Donor (basolateral) CDF at 120 minutes, mean",[5]; [15],249 pmoles/well
same,"BA Intracellular CDF at 120 minutes, mean",[5]; [15],26 pmoles/well
same,"BA directional CDF flux, mean",[5]; [16],0.39 pmol/min
same,effect on CDFDA hydrolysis in Caco-2 cell homogenates,[6],no effect
CC(C)(C)C(=O)OCOP(=O)(COCCn1cnc2c(N)ncnc21)OCOC(=O)C(C)(C)C [adefovir dipivoxil],total metabolite production,[7]; apical dosing,93%
same,total metabolite production,[7]; basolateral dosing,34%
CDF diacetate [CDFDA],fold larger CDFDA hydrolysis clearance for basolateral versus apical dosing,[1],1.8 fold
same,"Clhydrolysis, intracellular hydrolysis of CDFDA, parameter estimate (% RSE)",[1]; apical dosing 5 μM CDFDA,8.2 × 10^−4 (<0.1) mL/min
same,"Clhydrolysis, bootstrap analysis median (90% confidence interval)",[1]; [11],1.6 × 10^−3 (1.2 – 1.9 × 10^−3) mL/min
same,"Clhydrolysis, intracellular hydrolysis of CDFDA, parameter estimate (% RSE)",[1]; basolateral dosing 5 μM CDFDA,1.5 × 10^−3 (0.1) mL/min
same,"AB Donor (apical) CDF at 120 minutes, mean",[5]; [17],101 pmoles/well
same,"AB Intracellular CDF at 120 minutes, mean",[5]; [17],29 pmoles/well
same,"AB directional CDF flux, mean","[5]; apical 5 μM CDFDA alone (Control), 48 filters",0.28 pmol/min
same,"total CDF production, % of the CDFDA dose",[5]; apical dosing,6.7 ± 3.10%
same,"BA Donor (basolateral) CDF at 120 minutes, mean",[5]; [18],143 pmoles/well
same,"BA Intracellular CDF at 120 minutes, mean",[5]; [18],83 pmoles/well
same,"BA directional CDF flux, mean","[5]; basolateral 5 μM CDFDA alone (Control), 48 filters",0.81 pmol/min
same,"total CDF production, % of the CDFDA dose",[5]; basolateral dosing,4.3 ± 1.21%
same,half-life of CDFDA hydrolysis in transport buffer,[8],> 100 h
same,clearance of CDFDA hydrolysis in transport buffer,[8]; translated from half-life,3e-07 mL/min
Glyceollin,model predicted effect on CDF clearance across the apical membrane,[1]; CDFDA dosing,no effect on apical membrane clearance
same,"β-adjustment factor for enhancement of basolateral membrane clearance (Clcdf,bl), estimate (% RSE)",[1]; apical CDFDA dosing,2.2 × 10^−2 (<0.1)
same,"β-adjustment factor for enhancement of basolateral membrane clearance (Clcdf,bl), estimate (% RSE)",[1]; basolateral CDFDA dosing,1.8 × 10^−2 (2.9)
same,"AB Donor (apical) CDF at 120 minutes, mean",[5]; [13],95 pmoles/well
same,"AB Intracellular CDF at 120 minutes, mean",[5]; [13],15 pmoles/well
same,"AB directional CDF flux, mean",[5]; [14],0.63 pmol/min
same,"BA Donor (basolateral) CDF at 120 minutes, mean",[5]; [15],187 pmoles/well
same,"BA Intracellular CDF at 120 minutes, mean",[5]; [15],30 pmoles/well
same,"BA directional CDF flux, mean",[5]; [16],0.53 pmol/min
same,effect on CDFDA hydrolysis in Caco-2 cell homogenates,[6],no effect
lucifer yellow,lucifer yellow clearance,[9],8.7 ± 0.24 × 10^−5 mL/min
